Measurements reported in ChEMBL document CHEMBL1125498, “N-methylated analogs of Ac[Nle28,31]CCK(26-33): synthesis, activity, and receptor selectivity” (J Med Chem, 1992).
Where a SMILES comes first, the peptide text is derived from it. [ ]: non-standard residue; d: D form. sY = N[C@@H](Cc1ccc(OS(=O)(=O)O)cc1)C(=O)O; Nle = CCCC[C@H](N)C(=O)O

Tests used:
[1] = molecular target: T1, Cholecystokinin receptor type A (Cavia porcellus, UniProt Q63931); assay: In vitro smooth muscle contraction activity in guinea pig gall bladder cholecystokinin type A receptor; format: functional, tissue-based
T1 sequence (Q63931 whole entry): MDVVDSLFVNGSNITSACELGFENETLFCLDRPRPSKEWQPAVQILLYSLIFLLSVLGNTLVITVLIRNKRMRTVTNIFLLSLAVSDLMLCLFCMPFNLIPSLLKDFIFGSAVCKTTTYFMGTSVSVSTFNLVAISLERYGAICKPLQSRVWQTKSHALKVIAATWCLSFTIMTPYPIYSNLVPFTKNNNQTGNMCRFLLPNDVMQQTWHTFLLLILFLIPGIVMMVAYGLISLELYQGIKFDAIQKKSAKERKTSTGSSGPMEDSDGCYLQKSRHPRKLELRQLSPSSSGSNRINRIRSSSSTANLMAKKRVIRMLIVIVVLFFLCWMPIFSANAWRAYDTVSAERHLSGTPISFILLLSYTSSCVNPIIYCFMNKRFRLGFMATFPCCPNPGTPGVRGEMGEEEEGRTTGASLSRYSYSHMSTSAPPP
How it was run: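 Isolated guinea pig tissue strips, equilibrated 90 min with periodic tension readjustment and bath changes. Isometric force recorded. Cumulative-free concentration-response curves from increasing peptide concentrations, strips washed three times with 5–15-min intervals between doses. Carbachol test dose (100 nM) measured before, during and after as control. EC50 from curves; points in duplicate, mean ± SEM of at least three experiments.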

Cavia porcellus [2] = species: Cavia porcellus; assay: Relative Potency(RP %) (EC50) was calculated by using smooth muscle contraction assay in guinea pig gallbladder with relative to Ac[Nle28,31]CCK(26-33)(EC50); format: functional, Muscle tissue
How it was run: (§1)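 Same isolated guinea pig tissue contraction set-up: 90 min equilibration, isometric force, increasing peptide concentrations with three washes at 5–15-min intervals, 100 nM carbachol control.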

Cavia porcellus [3] = species: Cavia porcellus; assay: Relative Potency(RP %) (EC50) was calculated by using smooth muscle contraction assay in guinea pig ileum with relative to Ac[Nle28,31]CCK(26-33)(EC50); format: functional; how it was run: as §1
Cavia porcellus [4] = species: Cavia porcellus; assay: Relative Potency(RP %) (EC50) was calculated by using smooth muscle contraction assay in guinea pig stomach with relative to Ac[Nle28,31]CCK(26-33)(EC50); format: functional, Muscle tissue; how it was run: as §1
[5] = molecular target: Gastrin/cholecystokinin type B receptor (Cavia porcellus); assay: In vitro smooth muscle contraction activity in guinea pig stomach consisting of CCK/gastrin receptor subtype
[6] = molecular target: Cholecystokinin receptor (Cavia porcellus); assay: In vitro smooth muscle contraction activity in guinea pig ileum consists of two or three CCK receptor subtypes

SMILES	EC50 [1]	EC50 [5]	EC50 [6]	Relative Potency (Cavia porcellus [2])	Relative Potency (Cavia porcellus [3])	Relative Potency (Cavia porcellus [4])
CCCC[C@H](NC(=O)[C@H](Cc1ccc(OS(=O)(=O)O)cc1)NC(=O)[C@H](CC(=O)O)NC(C)=O)C(=O)NCC(=O)N[C@@H](Cc1c[nH]c2ccccc12)C(=O)N[C@@H](CCCC)C(=O)N(C)[C@@H](CC(=O)O)C(=O)N[C@@H](Cc1ccccc1)C(N)=O	0.002 µM					
CCCC[C@H](NC(=O)[C@H](Cc1ccc(OS(=O)(=O)O)cc1)NC(=O)[C@H](CC(=O)O)NC(C)=O)C(=O)NCC(=O)N(C)[C@@H](Cc1c[nH]c2ccccc12)C(=O)N[C@@H](CCCC)C(=O)N[C@@H](CC(=O)O)C(=O)N[C@@H](Cc1ccccc1)C(N)=O	0.053 µM					
CCCC[C@H](NC(=O)[C@H](Cc1c[nH]c2ccccc12)NC(=O)CN(C)C(=O)[C@H](CCCC)NC(=O)[C@H](Cc1ccc(OS(=O)(=O)O)cc1)NC(=O)[C@H](CC(=O)O)NC(C)=O)C(=O)N[C@@H](CC(=O)O)C(=O)N[C@@H](Cc1ccccc1)C(N)=O	0.0001 µM					
CCCC[C@H](NC(=O)[C@H](Cc1ccc(OS(=O)(=O)O)cc1)NC(=O)[C@H](CC(=O)O)NC(C)=O)C(=O)NCC(=O)N[C@@H](Cc1c[nH]c2ccccc12)C(=O)N[C@@H](CCCC)C(=O)N[C@@H](CC(=O)O)C(=O)N[C@@H](Cc1ccccc1)C(N)=O	0.0012 µM					
CCCC[C@H](NC(=O)[C@H](Cc1c[nH]c2ccccc12)NC(=O)[C@@H]1CCCN1C(=O)[C@H](CCCC)NC(=O)[C@H](Cc1ccc(OS(=O)(=O)O)cc1)NC(=O)[C@H](CC(=O)O)NC(C)=O)C(=O)N[C@@H](CC(=O)O)C(=O)N[C@@H](Cc1ccccc1)C(N)=O (Ac-D[sY][Nle]PW[Nle]DF-NH2)	0.06 µM	0.054 µM	0.104 µM	2	1.3	25

The next lines start with results.

EC50 [1]	EC50 [5]	EC50 [6]	SMILES	Relative Potency (Cavia porcellus [2])	Relative Potency (Cavia porcellus [3])	Relative Potency (Cavia porcellus [4])
0.003 µM			CCCC[C@H](NC(=O)[C@H](Cc1ccc(OS(=O)(=O)O)cc1)NC(=O)[C@H](CC(=O)O)NC(C)=O)C(=O)NCC(=O)N[C@@H](Cc1c[nH]c2ccccc12)C(=O)N[C@@H](CCCC)C(=O)N[C@@H](CC(=O)O)C(=O)N(C)[C@@H](Cc1ccccc1)C(N)=O			
0.02 µM	0.14 µM	0.037 µM	CCCC[C@H](NC(=O)[C@H](Cc1ccc(OS(=O)(=O)O)cc1)NC(=O)[C@H](CC(=O)O)NC(C)=O)C(=O)NCC(=O)N[C@@H](Cc1c[nH]c2ccccc12)C(=O)N(C)[C@@H](CCCC)C(=O)N[C@@H](CC(=O)O)C(=O)N[C@@H](Cc1ccccc1)C(N)=O	6	4	10
0.0014 µM			CCCC[C@H](NC(=O)[C@H](Cc1c[nH]c2ccccc12)NC(=O)CNC(=O)[C@H](CCCC)NC(=O)[C@H](Cc1ccc(OS(=O)(=O)O)cc1)N(C)C(=O)[C@H](CC(=O)O)NC(C)=O)C(=O)N[C@@H](CC(=O)O)C(=O)N[C@@H](Cc1ccccc1)C(N)=O			
